Experimental data published in the EternaBench riboswitch data.

System: MS2 coat protein
Assay: apparent Kd, MS2 coat protein; higher = weaker binding; RNA-MaP array; FMN 200 µM where present
Procedure, shortened: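 Two titrations, one without ligand and one with constant ligand, were run with SNAP-549-labelled MS2 coat protein from 0.7 or 1.5 nM, doubling to 3 µM. The targets were designs transcribed by stalled E. coli RNA polymerase on Illumina sequencing-chip clusters, in 100 mM Tris-HCl pH 7.5, 80 mM KCl, 4 mM MgCl2, BSA, DTT, yeast tRNA and Tween-20. The apparent Kd is the median of filtered per-cluster binding-curve fits, with green signal normalised to red-channel RNA signal and control-cluster median Fmax.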

[1] = designed as: OFF switch for flavin mononucleotide, no ligand
[2] = ligand present: flavin mononucleotide, designed as: OFF switch for flavin mononucleotide
[3] = designed as: ON switch for flavin mononucleotide, no ligand
[4] = ligand present: flavin mononucleotide, designed as: ON switch for flavin mononucleotide

## GUUAUGCAGCAGGAUAUCCAUCCGCGGUAUGGUGGAGAAGGGCUGACAUGAGGAUCACCCAUGUGCGUCCUAGG
[1]
  apparent Kd: 39.9 nM
[2]
  apparent Kd: 104 nM

## GUUAUGUUAGGAUAUGCUUAUGGUGGGUGCUCAGAUAUGAUGCAGAAGGGACAUGAGGAUCACCCAUGUACUGU
[1]
  apparent Kd: 484 nM
[2]
  apparent Kd: 310 nM

## GUUAUUUAUGUAGGAUAUGCGAGGCGAGCCUGAGCAGAAGGACAUGAGGAUCACCCAUGUAUUGCGGUUUGUGUUCAGAUCGCU
[1]
  apparent Kd: 17.9 nM
[2]
  apparent Kd: 25.6 nM

## GUUGGGUGUCAUGUCGCACAUGAGGAUCACCCAUGUAGGAGGUAGGAUAUCCACGAGUAACAAGAGGAGAAGGGCCGUUAGCGU
[1]
  apparent Kd: 27.9 nM
[2]
  apparent Kd: 33.6 nM

## GUUUCGGGAGGAUAUGCGUGGAUUGUUCUCGUAUGUUGUUUACAUGAGGAUCACCCAUGUAGAAGGUCUGGAGC
[1]
  apparent Kd: 170 nM
[2]
  apparent Kd: 136 nM

## GUUUUACAUGAGGAUCACCCAUGUGAGGAUAUAUUGUUAUUUUUAAUAUUUUUUAGUGGUAGAAGGCGCGUGAU
[1]
  apparent Kd: 31.4 nM
[2]
  apparent Kd: 26 nM

## GUUUUAUAGAUCCAUUUUAACAACAUGAGGAUCACCCAUGUGCAGGAUAUCGUUUGUUUUAUAUUCGAGAAGGGCAAAUUCAUU
[1]
  apparent Kd: 44.3 nM
[2]
  apparent Kd: 102 nM

## UAAAAGACUAGCGAUCUAAAGAUCACAUGAGGAUCACCCAUGUAGGAUAUGAGCAGAAAAUCUGCUCAGAAGGACAUGCUAGUC
[1]
  apparent Kd: 5.88 nM
[2]
  apparent Kd: 9.18 nM

## UAAAAGCUAGGAUAUACAUGAGGAUCACCCAUGUCACGGGUGCCACACCGAAAGGUGCGUAGAAGGAGCCCAAA
[1]
  apparent Kd: 38.6 nM
[2]
  apparent Kd: 103 nM

## UAAAAGUAGGUAGGAUAUCAUCACGGAAGAUCCUGGAUACUUAGUACAUGAGGAUCACCCAUGUAUGAGAAGGACCAGUGUUUG
[1]
  apparent Kd: 12.5 nM
[2]
  apparent Kd: 14.8 nM

## UAAAAGUGAGGAUAUGCGAAGGCGUCUGAUAGACGAGGCUAGCAGAAGGCACAUGAGGAUCACCCAUGUGGGAU
[1]
  apparent Kd: 89.7 nM
[2]
  apparent Kd: 152 nM

## UAAAAUAGUGUGAGGAUAUGCUGGUCCUUGGAUCAGCAGAAGGCACAUGAGGAUCACCCAUGUAGUUAAUUAUA
[1]
  apparent Kd: 41.8 nM
[2]
  apparent Kd: 268 nM

## UAAACAUGAGGAUCACCCAUGUUAUGAUCGGUUGAUGAAAGUGAGGAUAUACAAAAUUUUAUGGAGUAGAAGGCACUGGGUUCU
[3]
  apparent Kd: 31.1 nM
[4]
  apparent Kd: 29.9 nM

## UAAAGCUCCGAGAAGGUAUGCGUACAUGAGGAUCACCCAUGUCAAAGCAUAAGGAUAUCGUGUGCGUGCGUCGAAUGUAGGAAA
[3]
  apparent Kd: 10.2 nM
[4]
  apparent Kd: 5.55 nM

## UAAAUACAUGAGGAUCACCCAUGUCAAAAGACAUGAGGAUAUGUACAGUCUUCGGUCUGUACAGAAGGCAUGAAUA
[3]
  apparent Kd: 464 nM
[4]
  apparent Kd: 35 nM

## UAAAUGUCAGGAUAUUGUUAAUUUAGUUGUUUGUAUUAGUUCGAGAAGGGACAUGAGGAUCACCCAUGUUAAUU
[1]
  apparent Kd: 30.2 nM
[2]
  apparent Kd: 36 nM

## UAAAUGUGAGGAUAUCAGGUGUGCUAGAGAACUGGUACAUCUGAGAAGGCACAUGAGGAUCACCCAUGUUCUUC
[1]
  apparent Kd: 39 nM
[2]
  apparent Kd: 207 nM

## UAAAUGUGAGGAUAUUCGAAUAACACGGAGACGUGUUGUUCGGAGAAGGCACAUGAGGAUCACCCAUGUUCCUU
[1]
  apparent Kd: 22.7 nM
[2]
  apparent Kd: 219 nM

## UAAAUUAACAAGAAGGCUAACAUGAGGAUCACCCAUGUUGUACAUGGAUAUAGAGGAUAUUGCUAAUAAUUAUUUAUCAUAAUU
[1]
  apparent Kd: 24.4 nM
[2]
  apparent Kd: 20.1 nM

## UAAGCGUAUGUUAGGAUAUGCUGGUCCUUGGAUCAGCAGAAGGAACAUGAGGAUCACCCAUGUAGAAUCGUUUA
[1]
  apparent Kd: 18.3 nM
[2]
  apparent Kd: 40.2 nM

## UAAGUAUGUUGAGGAUAUUAUGUUUGGUGAGAUGACAUGAGGAUCACCCAUGUGUUAUCAGUUCUUAAGAAGGCAACAUACUUA
[3]
  apparent Kd: 25.7 nM
[4]
  apparent Kd: 17.8 nM

## UAAGUUGAGGAGAAGGGAGCACAUGAGGAUCACCCAUGUGGUCCUUUGUGCUCAGGAUAUCCAUGGAGCUCCGUCGCGUUCCAU
[1]
  apparent Kd: 4.49 nM
[2]
  apparent Kd: 3.32 nM

## UAAUAUUUAUGAUAUUAUUACAUUAGAAGGCAAGACAUGUGGAUACAUGAGGAUCACCCAUGUAUUGAGGAUAUAGACAUAUAU
[1]
  apparent Kd: 15.4 nM
[2]
  apparent Kd: 19.2 nM

## UAAUGACCUGUACCUAGUUGGUGACAUGAGGAUCACCCAUGUCAGGAUAUCGGGUUUGAAAACAACGAGAAGGGACAACGGGUG
[1]
  apparent Kd: 20.9 nM
[2]
  apparent Kd: 42.1 nM

## UACAGACAUGAGGAUCACCCAUGUGAGGAUAUCGAUAACGAUAACAUAAUAUAAACGGCGAGAAGGCACAGCAU
[1]
  apparent Kd: 31.7 nM
[2]
  apparent Kd: 34.9 nM

## UACAGACAUGAGGAUCACCCAUGUGAGGAUAUUUCUGCUGGGAUCAGCCCAAUAUGCGAGAGAAGGCACUAGGG
[1]
  apparent Kd: 133 nM
[2]
  apparent Kd: 184 nM

## UACAUGAGGAUCACCCAUGUUUUGUCGUGUAUGGUAUUUAUCUAGGAUAUCAAUUUGUAUAUUUAUGAGAAGGAGAAUAUUAAU
[1]
  apparent Kd: 34.5 nM
[2]
  apparent Kd: 39.6 nM

## UACAUUUAACAGAAGGCGUUUAUAUUUAACUUACGAGGAUAUGUAUAACAUGAGGAUCACCCAUGUAACUUGGAUAGAAUAUCU
[3]
  apparent Kd: 9.46 nM
[4]
  apparent Kd: 8.32 nM

## UACGUACAGAAGAACUCCGGAUCUAGAAGGGACAUGAGGAUCACCCAUGUACCGUUGAUUGCUUGUCAGGAUAUAGACCCGGCC
[1]
  apparent Kd: 6.07 nM
[2]
  apparent Kd: 14.2 nM

## UACGUACAGAAGAACUCCGGGUCCAGAAGGGACAUGAGGAUCACCCAUGUACCGUUGAUUGCUUGUCAGGAUAUGGACCCAGCC
[1]
  apparent Kd: 7.75 nM
[2]
  apparent Kd: 26.8 nM

## UACGUAUGAGGAUAUACAAACAGAAAAAUCAGACGUAACUGACAUGAGGAUCACCCAUGUAGAAGGCAUAUACA
[1]
  apparent Kd: 27.7 nM
[2]
  apparent Kd: 18.6 nM

## UAGAAGUCAGGAUAUGCAUGGCGGGACUUGCGUCGUGGCGUGCAGAAGGGACAUGAGGAUCACCCAUGUGGAGC
[1]
  apparent Kd: 116 nM
[2]
  apparent Kd: 169 nM

## UAGAGUCGCGUCAGGAUAUACCACUUAACCCAGUAGUAGAAGGGACAUGAGGAUCACCCAUGUCGGUGUUAGCC
[1]
  apparent Kd: 23.2 nM
[2]
  apparent Kd: 26.2 nM

## UAGGCGAACAUGAGGAUCACCCAUGUACGCGGUAUAUGAGCGAGAAGGGUAUGAUGUGUGGUCCUACAGGAUAUCGCUAAUAAA
[3]
  apparent Kd: 26.2 nM
[4]
  apparent Kd: 6.52 nM

## UAGUAUAAGGGCAUUACACAUGAGGAUCACCCAUGUACGUUAGAGGAUAUGCAUUCCAGUCGAACGUAGAAGGUUAGAGAAGGG
[1]
  apparent Kd: 211 nM
[2]
  apparent Kd: 176 nM

## UAGUGCAUUAGAGGAUAUUCUUACGACACGAGUAAGACAUGAGGAUCACCCAUGUUGUGGCAUGGGAAGAAGGCUGAUGUGCUA
[3]
  apparent Kd: 60 nM
[4]
  apparent Kd: 14.5 nM

## UAUAAACAUGAGGAUCACCCAUGUAAUAAUAUGGGAGGAUAUCAGAAUUUAUUUAUUUAAUGAGAAGGCCUAAUAU
[3]
  apparent Kd: 627 nM
[4]
  apparent Kd: 43.2 nM

## UAUAACUUACAGAAGGGUAUUGUGGUGCAUUAUUAGUAGGAAAUACUAUACAGGAUAUGUAAUACAUGAGGAUCACCCAUGUUC
[3]
  apparent Kd: 22.3 nM
[4]
  apparent Kd: 14.9 nM

## UAUAAUUAGUAGAAGGACGGAGAGUAAGAAGUCGUAGGAUAUACAAAAGACAUGAGGAUCACCCAUGUGAGUAUGUUGGGAAGG
[1]
  apparent Kd: 7.05 nM
[2]
  apparent Kd: 7.62 nM

## UAUACACAUGAGGAUCACCCAUGUGAGGAUAUGUAAAAAAAACCGACGGUUUUUUUUUACAGAAGGCACAUAUA
[1]
  apparent Kd: 51.6 nM
[2]
  apparent Kd: 53.5 nM

## UAUAUAAUUAAGAGCUGGAAAACAACAUGAGGAUCACCCAUGUAGGAUAUCAGCACGAUAAGUGCUGAGAAGGACUACCAGCUC
[1]
  apparent Kd: 14 nM
[2]
  apparent Kd: 16.8 nM

## UAUAUAUAGGCAGGAUAUACAUGAAUAUAUAUAAUAUAAUAUAAUAUAACAUGAGGAUCACCCAUGUAGAAGGGCCAAUAUAUA
[1]
  apparent Kd: 56.2 nM
[2]
  apparent Kd: 117 nM

## UAUAUAUAGGCAGGAUAUACAUGAAUAUAUAUAAUGUAGUAUGAUGUAACAUGAGGAUCACCCAUGUAGAAGGGCCAAUAUAUA
[1]
  apparent Kd: 36.8 nM
[2]
  apparent Kd: 95.2 nM

## UAUAUAUAGGCAGGAUAUACAUGUAUAUAUAAUAUAUUAUAUAUUAUUACAUGAGGAUCACCCAUGUAGAAGGGCCAUAUUAUA
[1]
  apparent Kd: 41.3 nM
[2]
  apparent Kd: 65.9 nM

## UAUAUAUAGUAAGGAUAUGUAAUUAAUUUAUAAACAGAAGGUACUGACAUGAGGAUCACCCAUGUUUUAGUGUGGGCAUGUAGA
[1]
  apparent Kd: 95.3 nM
[2]
  apparent Kd: 155 nM

## UAUAUAUAGUAAGGAUAUGUAAUUAUUUUAGAAACAGAAGGUACUGACAUGAGGAUCACCCAUGUUUUAGUGUGGGCAUGUAGA
[1]
  apparent Kd: 90.4 nM
[2]
  apparent Kd: 147 nM

## UAUAUAUAGUAAGGAUAUGUAGUUAUUUUAUAAACAGAAGGUACUGACAUGAGGAUCACCCAUGUUUUAGUGUGGGCAUGUAGA
[1]
  apparent Kd: 87.7 nM
[2]
  apparent Kd: 128 nM

## UAUAUAUAGUAAGGAUAUGUAUUAAUUUUUUAAACAGAAGGUACUGACAUGAGGAUCACCCAUGUUUUAGUGUGGGCAUGUAGA
[1]
  apparent Kd: 78.8 nM
[2]
  apparent Kd: 131 nM

## UAUAUGUCAGGAUAUUAGUUGAGGUGGAAUUUAGCCUCUGCUGAGAAGGGACAUGAGGAUCACCCAUGUUCCUC
[1]
  apparent Kd: 21.9 nM
[2]
  apparent Kd: 200 nM

## UAUAUGUCAGGAUAUUAGUUGAGUUAGAAUUUAUCCUCUGCUGAGAAGGGACAUGAGGAUCACCCAUGUUCCUC
[1]
  apparent Kd: 15.1 nM
[2]
  apparent Kd: 31.5 nM

## UAUAUGUGAGGAUAUCAGGUGUGCUAGCGUACUGGUACAUCUGAGAAGGCACAUGAGGAUCACCCAUGUAUCUU
[1]
  apparent Kd: 29.7 nM
[2]
  apparent Kd: 110 nM

## UAUAUUAUUAUAGGAUAUGGAUAUGAUGCAUAUCCAGAAGGGUGAUUAUAAUAUAUUCUGUACAUGAGGAUCACCCAUGUUUAU
[3]
  apparent Kd: 258 nM
[4]
  apparent Kd: 75.9 nM

## UAUCCACAUGAGGAUCACCCAUGUCAGGAUAUUAGAUCUAUAUAUACAUAUAAUUAUUUAAGAAGGGACACUAA
[1]
  apparent Kd: 11.5 nM
[2]
  apparent Kd: 11.8 nM

## UAUCUGUCGGUCAGGAUAUCGUUUGCCACUGUAGCCGAGAAGGGACAUGAGGAUCACCCAUGUGAUUCACGGCA
[1]
  apparent Kd: 23.1 nM
[2]
  apparent Kd: 27.1 nM

## UAUGCACAUGAGGAUCACCCAUGUGAGGAUAUAGGUCGUGUGCGUUCACGCAUCGUACUUAGAAGGCACUGCGG
[1]
  apparent Kd: 46.9 nM
[2]
  apparent Kd: 92.5 nM

## UAUGGUAAAGUCAGGAUAUACGUACGUCGUUCUAGGUAGAAGGGACAUGAGGAUCACCCAUGUAUGAUAGUGUU
[1]
  apparent Kd: 46.5 nM
[2]
  apparent Kd: 42.8 nM
